Sampled rows, rich in hits. Any-hit rate of the full collection: about 2.8%.
CAL PDZ FP-1: blocks peptide binding to human CAL PDZ domain. Q9HD26. purified CAL PDZ, TMR-peptide fluorescence polarization, 1 h. inhibition, % at 20 µM. hit rate 0.02% among 330,000;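 active means highest replicate inhibition of at least 40%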;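 further: plate controls were DMSO neutral control wells for no effect and unlabeled competitor peptide control wells for full effect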
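System: purified tagged CAL PDZ domain construct (CerCALP). Schedule: 1 h incubation at room temperature before polarization reading. Medium: 25 mM sodium phosphate pH 7.4, 150 mM NaCl, TCEP, IgG, Thesit. Read-out: percent inhibition from loss of millipolarization. Measured by: FP readout, S and P plane fluorescence. Probe or stimulus: fluorescent TMR peptide probe.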
CAL PDZ FP-2: CAL PDZ (human) peptide binding inhibition | purified CAL PDZ, TMR-peptide fluorescence polarization, 1 h | inhibition, % at 24.9 µM | hit rate 0.92% among 300,000 | Q9HD26 | AID 602252;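 active means mean inhibition of at least 30% with at least half of replicates also reaching 30%; inconclusive means no clear call, values can overlap the other calls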;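 further: 0% = DMSO neutral control and 100% = excess unlabeled competitor peptide PRC23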
dFosB act: activators of mouse delta FosB homodimer; hit rate 0.99% among 340,000; purified delta FosB, TAMRA-CDK5 oligo fluorescence polarization; percent of positive-control signal above neutral wells; AID 493131; P13346; activation, % at 25 µM;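 active means mean activation above about 17%, with every replicate also reaching it, limit read from the data, passing the limit was not always enough; inconclusive means only one of the two conditions met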
SR-BI uptake up: activators of SR-BI mediated HDL lipid uptake. hit rate 0.096% among 320,000. CHO ldlA[mSR-BI] cells, DiI-HDL uptake fluorescence, 3 h; 100 = double the neutral-control signal. activation, % at 12.5 µM;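 active means mean replicate activation of at least 60% and every replicate at or above 60%; inconclusive means mean or all-replicate condition met, but not both; inactive means mean below 60% and not all replicates reaching 60%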;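 further: 0% = median plate neutral-control signal and 100% = twice that signal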
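Assay system: LDL receptor-deficient CHO ldlA cells overexpressing murine SR-BI / Medium: BSA-supplemented, HEPES-buffered Ham's F12, pH 7.4 / Probe or stimulus: DiI-labelled HDL at 10 µg/mL final / Timing: compound with DiI-HDL co-incubation, 3 h at 37 °C / Technique: bottom-read cell fluorescence after medium removal, ex 550/em 595 nm / Measure: HDL uptake via cellular fluorescence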
SR-BI HDL uptake: inhibitors of mouse SR-BI mediated HDL lipid uptake. ldlA[mSR-BI] CHO cells, DiI-HDL uptake fluorescence, 3 h. inhibition, % at 12.5 µM. hit rate 0.96% among 320,000. AID 488896;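 active means mean replicate inhibition of at least 70% and a set share of replicates each scoring 70 or more; inconclusive means meets just one of the two criteria; inactive means fails both criteria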;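 further: 0% = median of neutral control wells and 100% = median of positive control wells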
Target sequence (Q61009 whole entry, looked up): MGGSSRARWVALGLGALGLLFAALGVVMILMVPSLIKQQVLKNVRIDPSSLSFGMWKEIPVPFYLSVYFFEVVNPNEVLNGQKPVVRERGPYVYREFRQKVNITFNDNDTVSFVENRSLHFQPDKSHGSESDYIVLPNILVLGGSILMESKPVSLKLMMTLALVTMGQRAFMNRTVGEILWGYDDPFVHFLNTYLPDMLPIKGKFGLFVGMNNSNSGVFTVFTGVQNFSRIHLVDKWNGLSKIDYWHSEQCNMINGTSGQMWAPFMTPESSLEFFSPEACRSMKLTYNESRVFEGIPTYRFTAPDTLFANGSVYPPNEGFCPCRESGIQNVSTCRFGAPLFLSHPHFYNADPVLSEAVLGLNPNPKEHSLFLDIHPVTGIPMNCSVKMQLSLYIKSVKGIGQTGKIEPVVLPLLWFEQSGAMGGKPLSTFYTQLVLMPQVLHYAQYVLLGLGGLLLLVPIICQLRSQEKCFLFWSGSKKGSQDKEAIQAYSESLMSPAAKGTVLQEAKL
Starred values were filed as active, the others as inactive; ? = inconclusive; · = no result given.

SMILES	CAL PDZ FP-1	CAL PDZ FP-2	dFosB act	SR-BI uptake up	SR-BI HDL uptake
COc1cc(OC)c(C(=O)OCC(=O)Nc2nnc(-c3ccccc3)o2)cc1OC	1	2	-4	10	-10
COc1cccc(NC(=O)COC(=O)c2c(C)nn(-c3ccccc3)c2C)c1	-1	1	-12	16	-16
CCOC(=O)c1cc(CC)sc1NC(=O)c1ccc2c(c1)OCCO2	0	·	0	-71	71*
CCCCCN(C(=O)COC(=O)c1ccc(C)cc1)c1c(N)n(CCCC)c(=O)[nH]c1=O	-1	-2	10	-9	9
COc1ccc(NC(=O)c2cc(-c3ccccc3)oc2C)cc1	-2	2	1	-3	3
COc1ccc(CC2CCOC2=O)cc1 (stereo not drawn)	0	62*	7	5	-5
CCOc1ccc(C(=O)Nc2ccc(N3CCN(C(C)=O)CC3)cc2)cc1[N+](=O)[O-]	-1	2	-9	-46	72*
O=S1c2ccccc2Sc2ccccc21	0	-5	-5	22	-22
O=C(c1ccc(F)cc1)C(C(=O)N1CCCCC1)n1ccccc1=O (stereo not drawn)	0	·	5	-4	4
O=C(CSc1nc2ccc(N3CCOCC3)cc2c(=O)n1CCc1ccccc1)NCC1CCCO1 (stereo not drawn)	-3	68*	-19	9	-9
COCCNC(=O)COc1ncnc2ccc(Br)cc12	-1	-6	-3	22	-22
Cc1cc(C)n2cc(CSc3nc4cc(Cl)ccc4o3)nc2n1	-2	-5	1	-5	5
CC1c2cccn2CCN1S(=O)(=O)c1ccc(F)cc1 (stereo not drawn)	0	74*	-1	-3	3
CSCCC(NC(=O)COc1cccc2ccccc12)C(=O)O (stereo not drawn)	0	70*	1	13	-13
CCC(C)NC(=O)c1ccccc1-c1ccccc1C(=O)NC(C)CC (stereo not drawn)	0	72*	-5	5	-5
COCc1cc(Sc2cccc(Cl)c2Cl)nc(-c2ccccc2)n1	-1	36*	1	-20	20
NC(=O)C1CCN(C(=O)C(=O)c2cn(CC(=O)N3CCCCCC3)c3ccccc23)CC1	0	-4	0	-6	6
CCCNC(=O)CCc1c(C)nc2nc(-c3cc(OC)cc(OC)c3)nn2c1C	-1	46*	-17	-35	35
CCc1ccccc1-n1nnnc1-c1cnccc1C(F)(F)F	-1	·	1	-27	27
O=C(CCl)N1c2ccccc2CCc2ccccc21	-16	46*	3	-5	5
Cc1nn(-c2ccccc2)c(N2CCCC2)c1/C=N/NC(=O)c1cc(-c2cccnc2)nc2ccccc12	0	-1	-4	-89	89*
Cc1ccccc1C(=O)NCCCNC(=O)c1ccco1	-1	-5	1	10	-10
COc1ccc(CCNC/C=C/c2ccccc2)cc1	-1	51*	-12	15	-15
COc1cc(OC)cc(C(=O)NCC(=O)NC(C)c2ccccc2)c1 (stereo not drawn)	1	0	2	12	-12
CN1CCC(N(C)C(=O)c2cc(-c3ccccc3Cl)nc3ccccc23)CC1	0	-1	-3	6	-6
SMILES	CAL PDZ FP-1	CAL PDZ FP-2	dFosB act	SR-BI uptake up	SR-BI HDL uptake
c1csc(C2Nc3cccc4cccc(c34)N2)c1	·	2	36*	-19	19
COc1ccc2ccccc2c1/C=N/NC(=O)c1nnn(-c2nonc2N)c1CN(C)C	-3	-4	-1	-33	33
O=C(Nc1ccc(S(=O)(=O)N2CCCC2)cc1)C1CCCN1C(=O)c1cccs1 (stereo not drawn)	-2	1	1	26	-26
CCC(=O)N1CCc2cc(S(=O)(=O)CCC(=O)NCc3ccc(C)cc3)ccc21	-2	·	-1	13	-13
COc1cc(NC(=O)c2ccco2)c(OC)cc1NC(=O)Nc1ccccc1Cl	-1	1	-4	-94	94*
Cc1cc(=O)oc2cc(NC(=O)c3ccccc3OC(F)F)ccc12	-1	·	-14	·	·
CN1CCN(S(=O)(=O)NC[C@H]2O[C@@H](n3cnc4c(N)ncnc43)[C@H](O)[C@@H]2O)CC1	2	-2	-10	27	-27
COc1ccc(CCNC(=O)CN2c3cccc4cccc(c34)S2(=O)=O)cc1	0	-4	-10	-13	13
Cc1cc(C)n(NC(=S)NC2CCCCC2)c(=O)c1C#N	0	0	-10	-1	1
COc1cc(C(=O)Nc2ccc(N3CCN(C(=O)c4ccc(C)cc4)CC3)cc2)cc(OC)c1OC	-1	·	-14	·	76*
CCCNC(=O)c1ccc(CN2CCc3ccccc3C2)cc1	-1	·	-4	22	-22
Cc1ccc(S(=O)(=O)Cc2nnnn2-c2ccccc2)cc1	-1	-2	-3	3	-3
Cc1csc(CN(C)C(=O)C2CCC(=O)N(CCN(C)C)C2)n1 (stereo not drawn)	-1	-6	-7	-3	3
COc1ccc(C(C)NC(=O)c2ccncc2)cc1OC (stereo not drawn)	0	76*	0	13	-13
Cc1ccnc2nc(C(=O)OCCOc3ccc(F)cc3)nn12	40*	-3	-4	28	-28
NC1=NC(=O)/C(=C/c2cccc(-c3ccc(S(N)(=O)=O)cc3)c2)S1	-2	-1	60*	21	-21
COc1cc(C(=O)Nc2cccc(S(=O)(=O)N3CCCC3)c2)c([N+](=O)[O-])cc1OC	-3	-5	-8	-74	74*
COc1cc(/C=C2\COC/C(=C\c3cc(OC)c(OC)c(OC)c3)C2=O)cc(OC)c1OC	0	-4	-3	-83	83*
CN(C)S(=O)(=O)c1cccc(C(=O)Nc2cc(Cl)cc(Cl)c2)c1	-3	-5	-14	-73	73*

Compound activity (PubChem BioAssay)
